Experimental data published in paper PMC11484934 (Nature Communications, 2024).
Values belong to the compound of their own block, whether it stands above or below them.

Key:
[1] = biological target: Flag-tagged PGAM1 in HEK293T cells (Homo sapiens, UniProt P18669); type: cell-based; settings: 30 min, glucose-free medium
sgCTRL HepG2 cells [2] = experiment: Glucose consumption, sgCTRL HepG2 cells; type: cell-based, human; settings: FBP 10 mM, 30 min
How it was run: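 HepG2 cells were cultured overnight in 96 wells, then treated with H2O or 10 mM test compound for 0.5 h, or with H2O or 1 mM derivative for 24 h. Glucose consumption from the culture medium was measured with a glucose oxidase kit.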

recombinant PGAM1 [3] = biological target: T1, recombinant PGAM1 (Homo sapiens, UniProt P18669); experiment: Histidine phosphorylation of recombinant PGAM1; type: biochemical; settings: for PGAM1 phosphorylation / 3-pHis modification: immunoblotting and Phos-tag SDS-PAGE
T1 sequence (P18669 whole entry): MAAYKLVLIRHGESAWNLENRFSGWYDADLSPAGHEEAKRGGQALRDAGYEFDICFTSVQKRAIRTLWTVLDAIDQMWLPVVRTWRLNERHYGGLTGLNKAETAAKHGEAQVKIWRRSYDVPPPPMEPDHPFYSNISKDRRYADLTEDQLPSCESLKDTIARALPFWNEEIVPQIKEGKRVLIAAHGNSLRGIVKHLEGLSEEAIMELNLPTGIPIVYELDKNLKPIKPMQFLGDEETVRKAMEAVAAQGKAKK
How it was run: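 Recombinant human PGAM1 was incubated with test compound. It was then analysed by Phos-tag SDS-PAGE or by immunoblotting with monoclonal antibodies specific for N3-phosphohistidine (3-pHis) and 1-phosphohistidine (1-pHis).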

recombinant human GAPDH = recombinant human GAPDH (Homo sapiens, UniProt P04406); experiment: Thermal shift assay with purified recombinant protein; type: binding; settings: FBP vs H2O, CBB staining
recombinant human GAPDH, sequence (P04406 43-335): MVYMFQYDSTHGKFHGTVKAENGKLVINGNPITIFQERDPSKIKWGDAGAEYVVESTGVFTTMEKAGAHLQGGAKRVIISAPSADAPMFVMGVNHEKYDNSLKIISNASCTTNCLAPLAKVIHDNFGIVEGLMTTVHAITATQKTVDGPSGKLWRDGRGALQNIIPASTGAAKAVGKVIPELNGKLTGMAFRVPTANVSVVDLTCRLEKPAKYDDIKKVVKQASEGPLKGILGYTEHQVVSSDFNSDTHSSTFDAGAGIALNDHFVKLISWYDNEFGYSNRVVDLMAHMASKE
How it was run: (§1)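 Purified recombinant human protein (0.2 μg/μL) was treated with test compound or H2O for 30 min at 25 °C. It was split into six aliquots, each heated in parallel for 3 min at its set temperature, then spun 20,000 g for 20 min at 4 °C. Supernatants were run on SDS-PAGE and stained with Coomassie blue.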

recombinant PGAM1 [4] = biological target: T1, recombinant PGAM1; experiment: PGAM1 enzyme activity assay; type: biochemical; settings: for effect on PGAM1 enzymatic activity: PGAM1 enzymatic assay
recombinant human HDAC2 = recombinant human HDAC2 (Homo sapiens, UniProt Q92769); experiment: Thermal shift assay with purified recombinant protein; type: binding; settings: recombinant human HDAC2, FBP vs H2O, CBB staining
recombinant human HDAC2, sequence (Q92769 whole entry): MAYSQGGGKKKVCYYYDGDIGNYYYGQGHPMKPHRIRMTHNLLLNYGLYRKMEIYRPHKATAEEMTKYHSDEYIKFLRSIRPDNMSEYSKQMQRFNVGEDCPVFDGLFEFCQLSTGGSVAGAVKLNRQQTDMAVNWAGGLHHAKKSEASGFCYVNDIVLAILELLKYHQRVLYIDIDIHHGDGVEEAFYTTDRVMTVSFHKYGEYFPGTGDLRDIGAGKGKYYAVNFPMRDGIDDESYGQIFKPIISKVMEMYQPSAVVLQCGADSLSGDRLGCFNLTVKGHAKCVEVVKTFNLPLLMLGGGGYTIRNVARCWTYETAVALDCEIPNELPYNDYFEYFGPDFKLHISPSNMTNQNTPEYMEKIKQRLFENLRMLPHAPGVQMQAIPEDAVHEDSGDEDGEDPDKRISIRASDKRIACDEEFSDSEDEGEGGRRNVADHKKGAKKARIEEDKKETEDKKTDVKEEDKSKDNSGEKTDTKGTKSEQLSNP
How it was run: as §1

HepG2 cells [5] = experiment: Cell viability / proliferation assay; type: cell-based, human; settings: sgCTRL HepG2, FBP 10 mM, 24 h, glucose-free medium
How it was run: (§2)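 HepG2 cells (5000/well) were allowed to adhere overnight. They were exposed 24 h to a dilution series of test compound in glucose-free or 5 mM glucose medium, or to derivatives in 25 mM glucose medium for 24 h or 48 h. Viability was read by CCK8 colorimetry. PGAM1-knockout cells were made with a LentiCRISPR v2 sgRNA (HEK293T-packaged lentivirus, polybrene 10 µg/mL for 24 h) and selected with puromycin.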

PMM2 [6] = biological target: T2, PMM2 (Homo sapiens, UniProt O15305); experiment: Microscale thermophoresis; type: binding
T2 sequence (O15305 1-246): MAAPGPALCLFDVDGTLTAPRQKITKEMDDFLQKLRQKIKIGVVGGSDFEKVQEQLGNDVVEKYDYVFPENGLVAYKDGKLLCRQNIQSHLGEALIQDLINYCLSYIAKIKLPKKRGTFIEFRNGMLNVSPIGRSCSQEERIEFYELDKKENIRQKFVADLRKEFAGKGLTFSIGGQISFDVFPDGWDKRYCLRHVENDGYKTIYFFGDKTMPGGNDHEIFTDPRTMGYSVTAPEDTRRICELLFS
How it was run: (§3)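 Purified protein was labelled on lysines with a RED-NHS dye. It was mixed with test compound in 50 mM Tris-HCl pH 7.5, 100 mM NaCl, 0.05% Tween-20 and incubated 30 min at room temperature in the dark. The mix was loaded into capillaries for microscale thermophoresis on a Monolith NT.115.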

recombinant PGAM1 [7] = biological target: T1, recombinant PGAM1; experiment: Microscale thermophoresis; type: binding
How it was run: as §3

PGM1 [8] = biological target: T3, PGM1 (Homo sapiens, UniProt P36871); experiment: Thermal shift assay with purified recombinant protein; type: binding; settings: recombinant human PGM1, FBP vs H2O, CBB staining
T3 sequence (P36871 1-580 isoform P36871-2): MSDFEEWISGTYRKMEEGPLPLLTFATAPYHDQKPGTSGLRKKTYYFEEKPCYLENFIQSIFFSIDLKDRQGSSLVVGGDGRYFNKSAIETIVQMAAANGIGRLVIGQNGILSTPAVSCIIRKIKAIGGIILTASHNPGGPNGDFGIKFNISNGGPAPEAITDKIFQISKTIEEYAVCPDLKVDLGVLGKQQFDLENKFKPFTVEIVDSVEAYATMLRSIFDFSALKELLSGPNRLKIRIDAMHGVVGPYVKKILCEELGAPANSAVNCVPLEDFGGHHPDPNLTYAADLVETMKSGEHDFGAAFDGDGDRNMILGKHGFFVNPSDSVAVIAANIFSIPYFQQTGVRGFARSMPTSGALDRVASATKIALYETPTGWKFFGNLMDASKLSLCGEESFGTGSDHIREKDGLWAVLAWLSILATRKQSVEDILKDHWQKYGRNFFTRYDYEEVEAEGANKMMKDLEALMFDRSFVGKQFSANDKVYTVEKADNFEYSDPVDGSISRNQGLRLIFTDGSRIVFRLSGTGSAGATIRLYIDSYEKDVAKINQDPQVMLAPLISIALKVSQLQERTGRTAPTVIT
How it was run: as §1

sgPGAM1 HepG2 cells = experiment: Cell viability / proliferation assay; type: cell-based, human; settings: sgPGAM1 HepG2, FBP 10 mM, 24 h, glucose-free medium
How it was run: as §2

PGAM1-H11A = biological target: T4, PGAM1-H11A (Homo sapiens, UniProt P18669, H11A); experiment: PGAM1 enzyme activity assay, H11A mutant; type: biochemical
T4 sequence (P18669 1-254 H11A): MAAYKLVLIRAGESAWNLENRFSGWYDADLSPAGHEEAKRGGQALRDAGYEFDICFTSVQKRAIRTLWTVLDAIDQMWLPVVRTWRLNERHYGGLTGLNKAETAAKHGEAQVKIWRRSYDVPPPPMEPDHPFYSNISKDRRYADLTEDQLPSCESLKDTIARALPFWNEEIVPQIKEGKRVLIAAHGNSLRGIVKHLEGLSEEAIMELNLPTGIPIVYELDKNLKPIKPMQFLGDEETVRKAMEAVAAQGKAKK

PMM2 [9] = biological target: T2, PMM2; experiment: PMM2 enzyme activity assay; type: biochemical
recombinant human PRPS1 = experiment: Thermal shift assay with purified recombinant protein; type: binding; settings: recombinant human PRPS1, FBP vs H2O, CBB staining
How it was run: as §1

PMM2 [10] = biological target: T2, PMM2; experiment: as above; type: binding; settings: recombinant human PMM2, FBP vs H2O, CBB staining
How it was run: as §1

sgCTRL HepG2 cells [11] = experiment: Lactate production, sgCTRL HepG2 cells; type: cell-based, human; settings: FBP 10 mM, 30 min
How it was run: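 HepG2 cells were cultured overnight in 96 wells, then treated with H2O or 10 mM test compound for 0.5 h, or with H2O or 1 mM derivative for 24 h. Lactate in the culture medium was measured with a lactate assay kit.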

PGM1 [12] = biological target: T3, PGM1; experiment: PGM1 enzyme activity assay; type: biochemical
recombinant human RAN = experiment: Thermal shift assay with purified recombinant protein; type: binding; settings: FBP vs H2O, CBB staining
How it was run: as §1

HepG2 cells [13] = experiment: LC-MS/MS detection of 3-PG and 2-PG; type: cell-based, human; settings: 10 mM FBP, 30 min
How it was run: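 HepG2 cells (2 × 10^6/well, triplicates) were treated with 10 mM test compound for 0.5 h in 5 mM glucose, or H2O as control. Cells were extracted in cold 80% MeOH and analysed by HILIC LC-MS/MS in negative mode. The 3-PG and 2-PG fraction came from the m/z 97/(79 + 97) fragment ratio against standard-mixture curves. Values were scaled to the WT total mono-PG concentration.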

PGM1 [14] = biological target: T3, PGM1; experiment: Microscale thermophoresis; type: binding
How it was run: as §3

HepG2 cells [15] = experiment: LC-MS/MS quantification of intracellular FBP concentrations; type: cell-based, human; settings: HepG2 cells treated with 10 mM FBP, 30 min
How it was run: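 HepG2 cells (2 × 10^6/well, triplicates) were allowed to adhere overnight. They were treated 0.5 h with 10 mM test compound or H2O in 5 mM or 25 mM glucose medium. After PBS washes, cells were extracted in cold 80% MeOH containing 13C6-labelled internal standard (0.1 µg/mL), centrifuged and dried. Extracts were run by HILIC (BEH Amide) LC-MS/MS in negative mode, 10 mM NH4HCO3/MeCN.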

recombinant human OXSR1 = recombinant human OXSR1 (Homo sapiens, UniProt O95747); experiment: Thermal shift assay with purified recombinant protein; type: binding; settings: recombinant human OXSR1, FBP vs H2O, CBB staining
recombinant human OXSR1, sequence (O95747 whole entry): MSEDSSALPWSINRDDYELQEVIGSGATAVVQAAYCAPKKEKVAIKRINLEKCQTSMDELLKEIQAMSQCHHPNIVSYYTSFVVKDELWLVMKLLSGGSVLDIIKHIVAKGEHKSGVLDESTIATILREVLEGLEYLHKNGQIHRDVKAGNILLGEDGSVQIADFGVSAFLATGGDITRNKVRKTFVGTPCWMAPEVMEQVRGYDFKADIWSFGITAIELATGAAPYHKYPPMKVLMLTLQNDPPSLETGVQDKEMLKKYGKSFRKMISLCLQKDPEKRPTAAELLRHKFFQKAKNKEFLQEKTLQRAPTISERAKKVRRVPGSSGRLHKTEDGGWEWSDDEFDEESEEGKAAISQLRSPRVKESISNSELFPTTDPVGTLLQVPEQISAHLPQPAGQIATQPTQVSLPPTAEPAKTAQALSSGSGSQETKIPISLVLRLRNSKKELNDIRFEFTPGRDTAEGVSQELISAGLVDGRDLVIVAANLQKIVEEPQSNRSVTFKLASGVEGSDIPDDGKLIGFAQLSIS
How it was run: as §1

Flag-tagged PGAM1 in HEK293T cells, sequence (P18669 whole entry): as the sequence (P18669 whole entry) above

Compound: O=C(COP(=O)(O)O)[C@@H](O)[C@H](O)[C@H](O)COP(=O)(O)O [FBP, fructose-1,6-bisphosphate]
histidine phosphorylation of Flag-tagged PGAM1 in living cells [1]: Dose-dependent histidine phosphorylation
glucose consumption (sgCTRL HepG2 cells [2]): significant increases
concentration able to phosphorylate PGAM1 (recombinant PGAM1 [3]; concentration-dependent immunoblotting, recombinant PGAM1): 1 mM
PGAM1 phosphorylation / 3-pHis modification (recombinant PGAM1 [3]; recombinant PGAM1): act as a phosphate donor to form 3-pHis modification
time after which 3-pHis modification decayed (recombinant PGAM1 [3]; time-dependent PGAM1 histidine phosphorylation): > 4 h
thermal stability of recombinant protein (recombinant human GAPDH): increased
EC50 (recombinant PGAM1 [4]): 480 µM
effect on PGAM1 enzymatic activity (recombinant PGAM1 [4]): could activate the enzyme
thermal stability of recombinant protein (recombinant human HDAC2): reduced
cell proliferation (HepG2 cells [5]): significantly upregulated
Kd (PMM2 [6]): 247 µM
Kd (recombinant PGAM1 [7]): 166 µM
thermal stability of recombinant protein (PGM1 [8]): increased
effect on cell proliferation in PGAM1-knockout cells (sgPGAM1 HepG2 cells): abolished
activation effect towards PGAM1-H11A mutant (PGAM1-H11A): lost its activation effect
IC50 (PMM2 [9]): 7910 µM
thermal stability of recombinant protein (recombinant human PRPS1): increased
thermal stability of recombinant protein (PMM2 [10]): increased
lactate production (sgCTRL HepG2 cells [11]): significant increases
IC50 (PGM1 [12]): 2790 µM
thermal stability of recombinant protein (recombinant human RAN): reduced
2-PG/3-PG ratio (HepG2 cells [13]): significant increased
Kd (PGM1 [14]): 235 µM
intracellular FBP concentration after exogenous treatment (HepG2 cells [15]): 1.435 ± 0.062 mM
thermal stability of recombinant protein (recombinant human OXSR1): reduced

Compound: O=P(O)(O)O[C@H]1O[C@H](CO)[C@@H](O)[C@H](O)[C@H]1O [G1P, α-D-glucose-1-phosphate]
effect on PGAM1 enzymatic activity (recombinant PGAM1 [4]): did not regulate the enzymatic activity

Compound: C=C(OP(=O)(O)O)C(=O)O [PEP, phosphoenolpyruvate, reference compound]
PGAM1 phosphorylation / 3-pHis modification (recombinant PGAM1 [3]; recombinant PGAM1): weak phosphorylation

Next, values leading:

effect on PGAM1 enzymatic activity (recombinant PGAM1 [4]): did not regulate the enzymatic activity
Compound: D-glucose-6-phosphate [G6P]

effect on PGAM1 enzymatic activity (recombinant PGAM1 [4]): did not regulate the enzymatic activity
Compound: D-mannose-6-phosphate [M6P]

effect on PGAM1 enzymatic activity (recombinant PGAM1 [4]): did not regulate the enzymatic activity
Compound: fructose-1-phosphate [F1P]

effect on PGAM1 enzymatic activity (recombinant PGAM1 [4]): did not regulate the enzymatic activity
Compound: fructose-6-phosphate [F6P]
